Compound activity as filed in PubChem.
In the library only some 6.4% were active in any assay of this set; here they are far more common.
MPTP block: inhibitors of mitochondrial permeability transition pore | isolated mouse mitochondria, Ca2+ swelling absorbance, 30 min | 1.4% of 360,000 active | inhibition, % at 10 µM | AID 602449;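 active = inhibition of 50% or more, scaled per plate between neutral and stimulator controls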;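 also: 0% = DMSO wells given calcium and 100% = 1 mM EGTA wells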
EBV gp42 block: inhibitors of Epstein-Barr virus glycoprotein 42; inhibition, % (tested at 21.74 µM); Q1HVG2; 0.42% of 220,000 active; Fluorescence polarization binding assay, mP read-out; in the data active = inhibition above about 50%
Target sequence (Q1HVG2 whole entry, looked up): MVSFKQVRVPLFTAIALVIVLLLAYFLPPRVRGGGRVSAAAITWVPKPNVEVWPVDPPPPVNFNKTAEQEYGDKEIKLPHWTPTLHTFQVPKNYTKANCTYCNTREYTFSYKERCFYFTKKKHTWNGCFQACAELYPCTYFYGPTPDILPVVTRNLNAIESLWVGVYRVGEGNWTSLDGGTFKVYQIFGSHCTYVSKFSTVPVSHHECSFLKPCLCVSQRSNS
CHOP inhibitor: CHOP inhibition in unfolded protein response. 3.8% of 220,000 active. inhibition, % at 10 µM. CHO-K1 CHOP-promoter luciferase, tunicamycin-induced, 15-18 h. AID 2732;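 active = compounds that reduced the stress-induced luciferase reporter signal by more than about 70% of percent inhibition, limit read from the data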;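 also: 0% = tunicamycin plus vehicle and 100% = wells without tunicamycin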
Tb MetRS inh: Trypanosoma brucei MetRS inhibition; purified T. brucei MetRS, ATP depletion, Kinase-Glo luminescence; AID 624268; inhibition, % at 11.9 µM; 0.4% of 360,000 active;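 active = inhibition above a per-plate cutoff of the control wells' mean inhibition plus 3 SD, cut at about 5.5% in these data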;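 also: 0% = DMSO wells median and 100% = median of wells with control inhibitor compound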
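Measured by: Kinase-Glo luciferase luminescence reporting remaining unconsumed ATP. Material: purified T. brucei MetRS enzyme. Doses: 11.9 µM compound single dose, 0.9% DMSO. Medium: HEPES buffer containing pyrophosphatase, BSA, spermine, DTT. Times: 15 min preincubation, 2 h reaction, all 25 °C. Reagent: methionine, ATP and bulk E. coli tRNA.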
GRIN3A LBD mod: NR3A (human) ligand-binding domain modulation; NR3A LBD differential scanning fluorimetry, Tm shift; 0% = protein alone, 100% = glycine-bound protein; 2.5% of 340,000 active; Tm shift relative to glycine control, % at 25 µM; AID 1259313;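 active = melting temperature shift of at least 10% of the positive control shift, at one fixed dose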
WT yeast gro inh: growth inhibition of WT yeast, mitochondrial fusion screen; mitochondrial fusion phenotypic screen, WT strain; inhibition, % at 10 µM; 2.1% of 190,000 active; AID 1362; in the data active = inhibition above about 58%; tested in S. cerevisiae
MPTP counter: mitochondrial membrane potential, counter-screen. shares compounds with MPTP block. isolated mitochondria, Rhodamine 123 fluorescence. inhibition, % at 10 µM. 78% of 5,000 active. AID 624504; in the data active = inhibition above about 22%;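 also: 0% = DMSO vehicle and 100% = positive control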
MPTP abs DR: dose response confirmation of mitochondrial permeability transition pore inhibitors; shares compounds with MPTP block; isolated mitochondria swelling, absorbance; IC50, µM; 58% of 780 active; in the data active = IC50 below about 20 µM
MPTP counter DR: counter-screen for mitochondrial permeability transition pore inhibitors, dose response; shares compounds with MPTP block; isolated mitochondria counterscreen, fluorescence read-out; IC50, µM; 49% of 780 active; AID 651564; in the data active = IC50 below about 80 µM
* = called active by the depositor; / = no result given.

SMILES | MPTP block | EBV gp42 block | CHOP inhibitor | Tb MetRS inh | GRIN3A LBD mod | WT yeast gro inh | MPTP counter | others
COc1ccc2sc(N(CCCN(C)C)C(=O)c3ccc(S(=O)(=O)N4CCCC4)cc3)nc2c1 | 15 | / | / | -1 | 0 | / | /
CCCCNS(=O)(=O)c1ccc(NC(=O)C(Sc2ccccc2)c2ccccc2)cc1 (stereo not drawn) | 76* | -13 | 36 | 0 | 21* | 17 | 68*
CNC(=S)N/N=C/c1cccc(OCc2ccccc2F)c1 | 70* | -3 | 29 | 0 | -17 | 67* | 28*
Cc1cccc(OCCCSc2nc3ccccc3[nH]2)c1 | 51* | -4 | 31 | 1 | -10 | 30 | 64*
CC(C)(C)[C@H]1COC(=O)CCCC/C=C\C[C@H](CC(=O)NCCO)C(=O)N1 | 0 | / | / | 0 | 0 | / | /
Nc1nc2ncc(C(=O)c3cc(Cl)cc(Cl)c3O)cc2s1 | -1 | 32 | 9 | 0 | 0 | / | /
CC(C)(C)n1ncc(Oc2ccccc2[N+](=O)[O-])c(Cl)c1=O | 86* | -1 | 41 | 0 | -2 | 10 | 34*
CCN(CC)CCNc1ncnc2c1[nH]c1ccc(OC)cc12 | / | -33 | 2 | / | / | -1 | /
Clc1ccc2[nH]cc(-c3nnnn3-c3ccccc3)c2c1 | 76* | 6 | 37 | 3 | 5 | 20 | 82*
Cc1ccc(NC(=O)CSc2nnc(CNC(=O)c3ccco3)n2C)c(C)c1 | -1 | / | / | 0 | -4 | / | /
CCN(CC)S(=O)(=O)c1ccc(N2CCN(c3ccccc3OC)CC2)c(N)c1 | 108* | / | / | -1 | 0 | / | 98*
CN1CCN(S(=O)(=O)c2ccc(NC(=O)c3ccc(Br)o3)cc2)CC1 | 0 | 2 | 8 | 1 | -1 | -15 | /
CC(=O)c1cc(-c2ccccc2)n(CC(=O)NC2CCCC2)c1C | -1 | -11 | 10 | 0 | 0 | 8 | /
CCOc1c(OC(C)=O)ccc(/C=C2\N=C(SCC)SC2=O)c1[N+](=O)[O-] | 89* | -6 | 10 | 0 | 14* | -1 | 72*
Fc1cc(NC(=S)NCc2ccc(CNC(=S)Nc3ccc(Cl)c(F)c3)cc2)ccc1Cl | 92* | -10 | 84* | 0 | 94* | / | 73*
Cc1ccc(C(=O)Nc2ccncc2)cc1[N+](=O)[O-] | 0 | / | / | 0 | 2 | / | /
Cc1ccc(NC(=O)Cn2c(O)c(N=NC(=O)c3ccncc3)c3ccccc32)cc1 | 1 | -24 | 52 | -1 | 0 | 0 | /
Fc1cccc(NC(=S)Nc2ccc(Br)cc2)c1 | 110* | -12 | 34 | -1 | 27* | -9 | 96*
O=C(CSc1nc(-c2cccs2)cc(C(F)(F)F)n1)Nc1cc(OCC(F)(F)F)cc([N+](=O)[O-])c1 | 100* | 8 | 30 | 1 | 15* | 20 | 79*
Cc1cc(C)nc(/N=C(\N)Nc2ccc(C(C)C)cc2)n1 | 53* | -6 | 30 | -1 | 1 | / | 56*
FC(F)(F)c1cnc(NNC(=S)Nc2ccc(Cl)cc2)c(Cl)c1 | 100* | 5 | 99* | 1 | 18* | 76 | 92*
CN(C)CCNS(=O)(=O)c1ccc(N2CCc3ccccc32)c([N+](=O)[O-])c1 | 88* | / | / | 0 | 0 | / | -6 | MPTP abs DR=12*;MPTP counter DR=49*
CCOC(=O)c1cc(NC(=O)COc2ccc([N+](=O)[O-])cc2)cc(C(=O)OCC)c1 | 50* | -8 | 36 | 0 | -3 | -1 | 56*
CC1CCCCN1CC(O)COCCC12CC3CC(CC(C3)C1)C2 (stereo not drawn) | 2 | -10 | 5 | -1 | -1 | 51 | /
O=C(c1ccccc1)c1cnc(Nc2ccc(Cl)c(Cl)c2)s1 | 62* | 1 | 59 | -1 | 29* | 4 | 44*
SMILES | MPTP block | EBV gp42 block | CHOP inhibitor | Tb MetRS inh | GRIN3A LBD mod | WT yeast gro inh | MPTP counter | others
O=C1S/C(=C\c2ccc(O)c([N+](=O)[O-])c2)C(=O)N1c1ccccc1Cl | 59* | 4 | 48 | 0 | 2 | 80* | 71*
Cc1nc2ccccc2c(N)c1C(=O)/C=C/c1ccccc1 | 96* | / | / | 1 | -1 | / | 84*
CCCn1c2c(c(=N)c3c1CCC3)CCC2 | 1 | -64 | -5 | 2 | 1 | / | /
CCc1nc2c(OCc3ccc(C(F)(F)F)cc3)cccn2c1N(C)C(=O)c1ccco1 | -1 | / | / | 0 | / | / | /
COc1ccc(NC(=O)CN(C)CC(=O)Nc2cccc(S(=O)(=O)N(C)c3ccccc3)c2)cc1 | 0 | -9 | 52 | -1 | -5 | -4 | /
CCc1ccc(CNC(=O)C2CCCN(c3nn4c(=O)cc(C)nc4s3)C2)cc1 (stereo not drawn) | -4 | / | / | 0 | -1 | / | /
O=S(=O)(c1cccc(-c2nc3n(n2)Cc2ccccc2-3)c1)N1CCCCC1 | -1 | -3 | 53 | 0 | -14 | 7 | /
COc1cc(NC(=O)c2onc(C)c2Cl)c(OC)cc1Cl | 0 | 1 | 5 | 0 | -3 | -9 | /
C[C@H]1c2cccc(O)c2C(O)=C2C(=O)[C@]3(O)C(O)=C(C(N)=O)C(=O)[C@@H](N(C)C)C3[C@@H](O)C21 (stereo partly drawn) | 86* | / | / | -1 | 3 | / | 4
Cc1ccc(S(=O)(=O)N(C)C)cc1NC(=S)NC(=O)C12CC3CC(CC(C3)C1)C2 | 60* | -3 | 49 | 0 | 1 | -4 | 35*
COc1cccc(NC(=O)COc2ncnc3sc(C)c(C)c23)c1 | 3 | 0 | 28 | 1 | -2 | -2 | /
Cc1nc2c(C(=O)NCCC(C)C)c[nH]n2c(=O)c1Cc1ccccc1F | 78* | -11 | 35 | 0 | -28 | 30 | 59*
Cc1cc(C)cc(Nc2nc3c(S(=O)(=O)c4ccccc4)nnn3c3ccccc23)c1 | 4 | 8 | 63 | 0 | -1 | 3 | /
COc1ccc(C2CC(C(F)(F)F)n3nc(C(N)=O)c(Cl)c3N2)cc1OC (stereo not drawn) | 1 | -13 | 25 | 0 | 0 | -1 | /
Cc1c(C(=O)N2CCCC2)oc2c1-c1nn(CC(=O)NCCCN3CCCCC3C)cc1CC2 (stereo not drawn) | -1 | / | / | 0 | -3 | / | /
Nc1c2c(nc3sc4c(c13)CCCCC4)CCCCC2 | 78* | 22 | 26 | 0 | 4 | 41 | 93*
Cc1[nH][nH]c(=O)c1C(c1cc(Br)ccc1O)c1c(C)[nH][nH]c1=O | 0 | / | / | 1 | 2 | / | /
COc1cccc(NC(=O)Cn2c3ccc(F)cc3c3nc4n(c(=O)c32)CCCS4)c1 | 5 | / | / | 0 | 3 | / | /
